# Results taken from ChEMBL document CHEMBL1125351, “Isobenzofurans as conformationally constrained miconazole analogues with improved antifungal potency” (1992).
# Key:
# [1] = test system: Candida tropicalis; assay: Minimum inhibitory concentration against Candida tropicalis at a pH of 5.7 using SDB medium; assay type: functional
# Method in brief: (§1)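 Broth dilution in Sabouraud dextrose broth, pH 5.7. Compounds dissolved in DMSO or ethanol, serially diluted in medium, inoculated and incubated at 27 °C. Wells read visually at 48 h. MIC is the lowest concentration giving complete growth inhibition.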
# [2] = test system: Candida; assay: Compound is evaluated for geometric mean of MIC values of Candida species; assay type: functional; set-up: unit not given beside the values
# [3] = test system: Candida albicans; assay: Minimum inhibitory concentration against Candida stellatoidea at a pH of 5.7 using SDB medium; assay type: functional; method in brief: as §1
# [4] = Geometric mean for the above three species of Candida, tested in EMEM medium; assay type: functional
# Method in brief: (§2)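 Candida MICs in Eagle's minimum essential medium, pH 7.0. Compounds in DMSO or ethanol were serially diluted in medium, inoculated and incubated at 37 °C under CO₂. […] The summary value is the geometric mean of the MICs across strains.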
# [5] = test system: Nannizzia gypsea; assay: Minimum inhibitory concentration against Microsporum gypseum at a pH of 5.7 using SDB medium; assay type: functional
# Method in brief: (§3)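 Dermatophyte isolates tested by serial broth dilution in SDB, pH 5.7. Compound stocks in DMSO or ethanol, incubated at 27 °C, and growth read visually at 72 h. MIC is the lowest concentration with no visible growth. The summary value is the geometric mean of the MICs across the organisms.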
# [6] = test system: Candida albicans; assay: Minimum inhibitory concentration against Candida albicans using eagles minimum essential medium (EMEM); assay type: functional; method in brief: as §2
# [7] = test system: Candida albicans; assay: Minimum inhibitory concentration against Candida albicans at a pH of 5.7 using SDB medium; assay type: functional; method in brief: as §1
# [8] = test system: Candida parapsilosis; assay: Minimum inhibitory concentration against Candida parapsilosis at a pH of 5.7 using SDB medium; assay type: functional; conditions: Lodderomyces parapsilosis; method in brief: as §1
# [9] = test system: Trichophyton rubrum; assay: Minimum inhibitory concentration against Trichophyton rubrum at a pH of 5.7 using SDB medium; assay type: functional; method in brief: as §3
# [10] = test system: Candida tropicalis; assay: Minimum inhibitory concentration against Candida tropicalis using eagles minimum essential medium (EMEM); assay type: functional; method in brief: as §2
# [11] = test system: Microsporum canis; assay: Minimum inhibitory concentration against Microsporum canis at a pH of 5.7 using SDB medium; assay type: functional; method in brief: as §3
# [12] = test system: Cricetinae gen. sp.; assay: Inhibition of Vaginal Candida (C-43 strain) infection in Hamsters, estimated as Percent Area under curve at 0.05 % concentration after 8 days of administration; assay type: functional, Cricetulus griseus
# Method in brief: (§4)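 Hamster vaginal C. albicans infection (strains C43 or C60; 10 animals per compound). From day 5 post-infection, a cotton pellet holding 0.15 mL of 0.05% or 0.01% (w/w) compound in EtOH–PEG 400–glycerol (10:45:45) was inserted once daily for 4 or 8 days. Vaginal swabs were filtered and the filters cultured on SDA at 37 °C for 48 h. Read-out was the area under the % negative cultures versus time curve.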
# [13] = test system: Trichophyton benhamiae; assay: Minimum inhibitory concentration against Trichophyton mentagrophytes at a pH of 5.7 using SDB medium; assay type: functional, Arthroderma benhamiae; method in brief: as §3
# [14] = test system: Arthrodermataceae; assay: Compound is evaluated for geometric mean of MIC values of dermatophytes; assay type: functional; set-up: unit not given beside the values; method in brief: as §3
# [15] = test system: Candida albicans; assay: Minimum inhibitory concentration against Candida stellatoidea using eagles minimum essential medium (EMEM); assay type: functional; method in brief: as §2
# [16] = test system: Epidermophyton floccosum; assay: Minimum inhibitory concentration against Epidermophyton floccosum at a pH of 5.7 using SDB medium; assay type: functional; method in brief: as §3
# [17] = test system: Cricetinae gen. sp.; assay: Inhibition of Vaginal Candida (C-60 strain) infection in Hamsters, estimated as Percent Area under curve at 0.05 % concentration after 4 days of administration; assay type: functional, Cricetulus griseus; method in brief: as §4
# [18] = test system: Cricetinae gen. sp.; assay: Inhibition of Vaginal Candida (C-60 strain) infection in Hamsters, estimated as Percent Area under curve at 0.01 % concentration after 4 days of administration; assay type: functional, Cricetulus griseus; method in brief: as §4
# [19] = test system: Cavia porcellus; assay: In vivo inhibition of topical Trichophyton infection in Guinea Pig after drug administration; assay type: functional
# Method in brief: (§5)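 Guinea pigs (5 per compound) infected with T. mentagrophytes D24 by swabbing a homogenate onto shaven, abraded skin. From day 4 post-infection, 0.25% (w/v) compound in EtOH–PEG 400–glycerol (10:45:45) was rubbed in topically twice daily for 10 days. Hair samples were cultured on SDA at 27 °C for up to 16 days. Read-outs were the % negative cultures and the day each animal became culture-negative.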
# [20] = test system: Cricetinae gen. sp.; assay: Inhibition of Vaginal Candida (C-60 strain) infection in Hamsters, estimated as Percent Area under curve at 0.05 % concentration after 8 days of administration; assay type: functional, Cricetulus griseus; method in brief: as §4
# [21] = species: Cavia porcellus; assay: Lession score which is determined as number of animals minus days to become negative; assay type: functional; method in brief: as §5
# [22] = test system: Cavia porcellus; assay: In vivo inhibition of topical Trichophyton infection in Guinea Pig during drug administration; assay type: functional; method in brief: as §5
compound,measurement,setting,value
Clc1ccc(C2(Cn3ccnc3)OCc3c(Cl)cc(Cl)cc32)c(Cl)c1 (stereo not given),MIC,[1],8 µg/mL
same,Geometric mean,[2],4.9
same,MIC,[3],4 µg/mL
same,Geometric mean,[4],2
same,MIC,[5],16 µg/mL
same,MIC,[6],2 µg/mL
same,MIC,[7],8 µg/mL
same,MIC,[8],4 µg/mL
same,MIC,[9],8 µg/mL
same,MIC,[10],2 µg/mL
same,MIC,[11],8 µg/mL
same,Inhibition,[12],<30%
same,MIC,[13],8 µg/mL
same,Geometric mean,[14],9.5
same,MIC,[15],2 µg/mL
c1ccc(-c2ccc(C3(Cn4ccnc4)OCc4ccccc43)cc2)cc1 (stereo not given),MIC,[1],32 µg/mL
same,Geometric mean,[2],7.2
same,MIC,[3],16 µg/mL
same,Geometric mean,[4],0.16
same,MIC,[16],< 0.031 µg/mL
same,MIC,[5],8 µg/mL
same,MIC,[6],0.25 µg/mL
same,MIC,[7],32 µg/mL
same,MIC,[8],< 0.031 µg/mL
same,MIC,[9],< 0.031 µg/mL
same,MIC,[10],0.063 µg/mL
same,MIC,[11],1 µg/mL
same,MIC,[13],< 0.031 µg/mL
same,MIC,[15],0.125 µg/mL
Clc1ccc(C2(Cn3ccnc3)OCc3ccccc32)c(Cl)c1 (stereo not given),MIC,[1],32 µg/mL
same,Inhibition,[17],94%
same,Geometric mean,[2],7.2
same,MIC,[3],32 µg/mL
same,Geometric mean,[4],< 0.02
same,MIC,[16],0.063 µg/mL
same,MIC,[5],0.5 µg/mL
same,MIC,[6],< 0.031 µg/mL
same,MIC,[7],32 µg/mL
same,MIC,[8],< 0.031 µg/mL
same,Inhibition,[18],78%
same,MIC,[9],< 0.031 µg/mL
same,MIC,[10],< 0.031 µg/mL
same,MIC,[11],< 0.031 µg/mL
same,MIC,[13],< 0.031 µg/mL
same,Geometric mean,[14],<0.04
same,MIC,[15],< 0.031 µg/mL
Clc1ccccc1C(c1ccccc1)(c1ccccc1)n1ccnc1 [CLOTRIMAZOLE],Culture negative,[19],87%
same,Inhibition,[20],34%
same,Lesion score,[21],5
same,Culture negative,[22],75%
Fc1ccc(C2(Cn3ccnc3)OCc3ccccc32)c(F)c1 (stereo not given),MIC,[1],64 µg/mL
same,Inhibition,[17],88%
same,Geometric mean,[2],48
same,MIC,[3],> 64 µg/mL
same,Geometric mean,[4],< 0.02
same,MIC,[6],< 0.031 µg/mL
same,MIC,[7],> 64 µg/mL
same,MIC,[8],0.25 µg/mL
same,Inhibition,[18],69%
same,MIC,[9],16 µg/mL
same,MIC,[10],< 0.031 µg/mL
same,MIC,[11],2 µg/mL
same,MIC,[13],0.5 µg/mL
same,Geometric mean,[14],2.5
same,MIC,[15],< 0.031 µg/mL
Clc1ccc(C2(Cn3ccnc3)OCc3ccc(Cl)cc32)c(Cl)c1 (stereo not given),MIC,[1],8 µg/mL
same,Inhibition,[17],64%
same,Geometric mean,[2],<15
same,MIC,[3],64 µg/mL
same,Geometric mean,[4],< 0.031
same,MIC,[6],< 0.031 µg/mL
same,MIC,[7],64 µg/mL
same,MIC,[8],< 0.031 µg/mL
same,Inhibition,[18],26%
same,MIC,[9],8 µg/mL
same,MIC,[10],1 µg/mL
same,MIC,[11],0.5 µg/mL
same,MIC,[13],0.5 µg/mL
same,Geometric mean,[14],1.3
same,MIC,[15],< 0.031 µg/mL
Clc1ccc(CC2(Cn3ccnc3)OCc3ccccc32)cc1 (stereo not given),MIC,[1],> 64 µg/mL
same,Geometric mean,[2],>78
same,MIC,[3],> 64 µg/mL
same,Geometric mean,[4],0.25
same,MIC,[16],0.25 µg/mL
same,MIC,[5],32 µg/mL
same,MIC,[6],0.25 µg/mL
same,MIC,[7],> 64 µg/mL
same,MIC,[8],4 µg/mL
same,MIC,[9],8 µg/mL
same,MIC,[10],0.25 µg/mL
same,MIC,[11],4 µg/mL
same,MIC,[13],8 µg/mL
same,Geometric mean,[14],4.6
same,MIC,[15],0.25 µg/mL
